Source: PubChem BioAssay
GALR2 agonist – GALR2 (human) receptor agonism; GALR2-expressing cells, agonist activation read-out; O43603; actives 0.48% (n = 140,000); activation, % (no concentration beside the values); in the data active = activation above about 5%, passing the limit was not always enough
EphB4 ephrin blk – EphB4-ephrin-B2 interaction antagonism | actives 0.15% (n = 97,000) | P54760 | inhibition, % at 7 µM | EphB4 LBD / TNYL-RAW-Alexa532 peptide, fluorescence polarization | AID 720;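 active = inhibition above the screen-wide mean inhibition plus 3 SD, cut at about 15% in these data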
GALR2 antag – GALR2 (human) receptor antagonism; GALR2-expressing cells, antagonist mode; actives 0.39% (n = 140,000); inhibition, % at 4 µM; O43603; in the data active = inhibition above about 27%;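 note: cells stimulated with galanin 1-16 at roughly its EC80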
Rev-RRE block – HIV Rev-RRE protein-RNA interaction inhibition; P05866; Rev peptide-RRE RNA binding, FRET; inhibition, % at 8 µM; actives 0.79% (n = 97,000); AID 704;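 active = inhibition above the screen-wide mean plus 3 SD, cut at about 35% in these data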
Target sequence (P05866 whole entry, looked up): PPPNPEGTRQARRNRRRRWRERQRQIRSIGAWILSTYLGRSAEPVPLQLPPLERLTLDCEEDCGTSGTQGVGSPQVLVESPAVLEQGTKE
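System: Cy5-labelled duplex RRE RNA binding fluorescein-labelled HIV Rev peptide; Signal: fluorescein-to-Cy5 FRET, 480 nm excitation; Also added: labelled Rev peptide; Compound: one concentration, 8 µM nominal; Buffer or medium: HEPES pH 7.5 salt buffer with EDTA; Read-out: % inhibition of FRET ratio versus controls; Schedule: 5 min preincubation and 15 min binding, 25 °C.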
S1P2 ag – S1P2 (human) receptor agonism; activation, % at 4.5 µM; O95136; actives 0.46% (n = 97,000); S1P2-expressing cell line, agonist reporter read-out; AID 729; in the data active = activation above about 16%
Target sequence (O95136 whole entry, looked up): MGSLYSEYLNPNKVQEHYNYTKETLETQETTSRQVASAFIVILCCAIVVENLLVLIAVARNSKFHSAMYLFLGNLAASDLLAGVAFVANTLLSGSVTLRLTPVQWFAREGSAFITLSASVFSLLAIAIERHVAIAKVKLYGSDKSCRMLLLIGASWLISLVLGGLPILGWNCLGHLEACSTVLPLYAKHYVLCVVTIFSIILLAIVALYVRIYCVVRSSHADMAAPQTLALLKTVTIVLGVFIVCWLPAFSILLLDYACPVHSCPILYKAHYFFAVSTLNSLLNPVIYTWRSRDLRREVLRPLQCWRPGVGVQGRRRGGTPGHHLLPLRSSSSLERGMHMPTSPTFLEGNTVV
S1P2 blocker – blocks the human S1P2 receptor | cell-based S1P2 antagonist assay, inhibition at 5 uM | inhibition, % at 5 µM | AID 736 | actives 0.21% (n = 97,000) | O95136; in the data active = inhibition above about 45%;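 note: CRE beta-lactamase reporter cells expressing human S1P2 stimulated with S1P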
GALR2 ag confirm – GALR2 (human) agonism confirmed; shares compounds with GALR2 agonist; GALR2-expressing cells, agonist activation; activation, % at 5.6 µM; actives 10% (n = 460); in the data active = activation above about 8.4%
BLA act counter – activates beta-lactamase reporter in GALR2 agonist counterscreen; shares compounds with GALR2 agonist; CHO NFAT-bla reporter, beta-lactamase FRET activation; activation, % at 5.6 µM; actives 10% (n = 460); AID 865;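 active = activation above the screen-wide mean activation plus 3 SD, cut at about 8% in these data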
Each line names hits and unclear results; the compound was inactive in the other large screens (follow-up assays come after a bar, where shown). Only some compounds are listed: those with a hit (about 1.8% of all), similar ones and a draw of the others.

COCCn1c(N)c(C(=O)NCc2cccs2)c2nc3ccccc3nc21	GALR2 agonist 11 | GALR2 ag confirm inactive | BLA act counter 10
CCN(CC)S(=O)(=O)c1ccc(C)c(NC(=O)COc2ccc(Cl)cc2Br)c1	GALR2 agonist 10 (no result: EphB4 ephrin blk, Rev-RRE block, S1P2 ag, S1P2 blocker) | GALR2 ag confirm inactive | BLA act counter inactive
O=C(CSc1nc(CCC2CCCC2)nc2ccccc12)NCc1ccc2c(c1)OCO2	none (no result: EphB4 ephrin blk, Rev-RRE block, S1P2 ag, S1P2 blocker)
Cc1cc(C)cc(N(CCC(=O)Nc2nnc(C)s2)S(=O)(=O)c2ccc(Cl)cc2)c1	none (no result: EphB4 ephrin blk, Rev-RRE block, S1P2 ag, S1P2 blocker)
O=C(COc1ccc(Cl)cc1)NNC(=O)C(=O)N1CCCCC1	GALR2 agonist 29 | GALR2 ag confirm inactive | BLA act counter inactive
CCN1CC2=C(OC(N)=C(C#N)C2c2ccccc2)/C(=C\c2ccccc2)C1 (centres undefined)	none
O=C(CC(c1ccccc1)c1ccccc1O)NCc1ccccc1Cl (centres undefined)	none (no result: EphB4 ephrin blk, Rev-RRE block, S1P2 ag, S1P2 blocker)
O=C(c1ccccc1)N(Cc1ccc2c(c1)OCO2)Cc1nc2ccccc2c(=O)[nH]1	none
Cc1ccc(/C=N/NC(=O)c2ccc(C(=O)N/N=C/c3ccc(C)s3)o2)s1	GALR2 agonist 30 | GALR2 ag confirm inactive | BLA act counter 14
CCCNC(=S)N1CCC(c2nc3cc(C)c(C)cc3[nH]2)CC1	GALR2 agonist 32 | GALR2 ag confirm inactive | BLA act counter inactive
CC(C)Cn1c(N)c(C(=O)NCC2CCCO2)c2nc3ccccc3nc21 (centres undefined)	GALR2 agonist 12 | GALR2 ag confirm inactive | BLA act counter inactive
Nc1nonc1C(=O)NCCNCc1ccccc1OCc1ccccc1F	none
Cc1occc1-c1nnc(SCC(=O)Nc2nc(-c3ccccc3)cs2)o1	GALR2 agonist 19 | GALR2 ag confirm inactive | BLA act counter inactive
O=C(O)c1ccc2c(=O)n3c(nc2c1)/C(=C/c1cccc(Cl)c1Cl)CCCC3	none (no result: EphB4 ephrin blk, Rev-RRE block, S1P2 ag, S1P2 blocker)
N#CC1=C(N)Nc2ncnn2C1c1ccccc1 (centres undefined)	none (no result: EphB4 ephrin blk, Rev-RRE block, S1P2 ag, S1P2 blocker)
CCn1ncc(Br)c1C(=O)Nc1cc([N+](=O)[O-])ccc1C	none (no result: EphB4 ephrin blk, Rev-RRE block, S1P2 ag, S1P2 blocker)
O=S(=O)(Nc1ccc2c(c1)OCO2)c1ccccc1	GALR2 agonist 34 | GALR2 ag confirm inactive | BLA act counter inactive
N#Cc1c(N)n(CCc2ccc(F)cc2)c2nc3ccccc3nc12	GALR2 agonist 15 | GALR2 ag confirm inactive | BLA act counter 9.4
COc1ccc(Br)cc1CN1CCCC(C(=O)N2CCCCC2)C1 (centres undefined)	none
O=C(c1ccc(F)cc1)N1CCN=C1c1ccccc1	none (no result: EphB4 ephrin blk, Rev-RRE block, S1P2 ag, S1P2 blocker)
Cc1ccc(C(=O)NCCn2c(N)c(C#N)c3nc4ccccc4nc32)cc1	none (no result: EphB4 ephrin blk, Rev-RRE block, S1P2 ag, S1P2 blocker)
COCCn1c(N)c(C(=O)NCC2CCCO2)c2nc3ccccc3nc21 (centres undefined)	none
CCN(CC)c1ccc(C(=O)OCc2cc(=O)oc3cc(O)ccc23)cc1	none
Cc1ccc2nc(-c3ccc(NS(=O)(=O)c4ccc(F)c(F)c4)cc3)sc2c1	none (no result: EphB4 ephrin blk, Rev-RRE block, S1P2 ag, S1P2 blocker)
Cc1ccccc1Cn1nc(C)c(NC(=O)c2cc3nc(-c4ccco4)cc(C(F)(F)F)n3n2)c1C	none
CCSc1nnc(NC(=O)C(C)(C(F)(F)F)C(F)(F)F)s1	none
COc1cc(OC)cc(-c2nn[nH]n2)c1	none (no result: EphB4 ephrin blk, Rev-RRE block, S1P2 ag, S1P2 blocker)
COc1cccc(Cn2c(N)c(C#N)c3nc4ccccc4nc32)c1OC	S1P2 ag 24
CCOC(=O)c1[nH]c(C)c(C(=O)Nc2ccc(C)c(F)c2)c1C	GALR2 agonist 44 (no result: EphB4 ephrin blk, Rev-RRE block, S1P2 ag, S1P2 blocker) | GALR2 ag confirm inactive | BLA act counter inactive
CC(C)(C)c1ccc(S(=O)(=O)Nc2cccnc2)cc1	none
COc1ccc(-c2ccc(C#N)c(SCC(=O)Nc3sc4c(c3C#N)CCC4)n2)cc1	none
COC(=O)c1cc(NC(=O)CSc2nncn2C)cc(C(=O)OC)c1	GALR2 agonist 16 | GALR2 ag confirm inactive | BLA act counter inactive
CCN(CC)c1ccc2c(Cl)cc(=O)oc2c1	S1P2 blocker 47 | GALR2 ag confirm inactive | BLA act counter inactive
COc1cc(OC)c(C(=O)OC(C)C(=O)Nc2cccc(C(F)(F)F)c2)cc1OC (centres undefined)	none (no result: EphB4 ephrin blk, Rev-RRE block, S1P2 ag, S1P2 blocker)
Cn1cc(S(=O)(=O)N2CCN(c3ccccc3)CC2)c(=O)n(C)c1=O	EphB4 ephrin blk 16
CCOC(=O)c1cc(C(=O)OCC)c2ccccn2c1=O	GALR2 agonist 15 | GALR2 ag confirm inactive | BLA act counter inactive
COc1ccccc1N=Nc1nc(-c2ccccc2)c(-c2ccccc2)[nH]1	none (no result: EphB4 ephrin blk, Rev-RRE block, S1P2 ag, S1P2 blocker)
COc1ccc(CNC(=O)c2sc3nc4c(c(C(F)(F)F)c3c2N)CCC4)cc1	none (no result: EphB4 ephrin blk, Rev-RRE block, S1P2 ag, S1P2 blocker)
COc1ccc(OC)c(CN2CCCC(C(=O)N3CCCCC3)C2)c1 (centres undefined)	GALR2 agonist 72 | GALR2 ag confirm inactive | BLA act counter inactive
O=C(CCn1c(=O)c2ccccc2n(CC(=O)NCCC2=CCCCC2)c1=O)NCc1ccco1	GALR2 agonist 86 | GALR2 ag confirm inactive | BLA act counter inactive
CCc1ccc(-c2cc(C(F)(F)F)n3nc(C(=O)Nc4c(C)nn(Cc5ccc(F)cc5)c4C)cc3n2)s1	GALR2 agonist 13 | GALR2 ag confirm inactive | BLA act counter inactive
Cc1cc2nc(C3CCCN(C(=S)Nc4ccccc4C)C3)[nH]c2cc1C (centres undefined)	none
COC(=O)c1cc(C(C)=O)n2ccccc12	none
CN1C(=O)/C(=C/c2ccccc2OCc2cccc(F)c2)NC1=S	GALR2 agonist 146 | GALR2 ag confirm inactive | BLA act counter inactive
COc1ccc(Cn2c(N)c(C#N)c3nc4ccccc4nc32)cc1	S1P2 ag 31
N=c1c(S(=O)(=O)c2ccccc2)cc2c(=O)n3ccccc3nc2n1CC1CCCO1 (centres undefined)	none | GALR2 ag confirm inactive | BLA act counter inactive
Cc1cc2c(c(=O)o1)C1(C(=O)N(CC(=O)O)c3ccccc31)C(C#N)=C(N)O2 (centres undefined)	Rev-RRE block 49
Nc1c(C(=O)NCc2ccco2)c2nc3ccccc3nc2n1CCc1ccc(F)cc1	GALR2 agonist 24 | GALR2 ag confirm 10 | BLA act counter 18
Cc1ccc2nc(-c3ccc(NS(=O)(=O)c4ccccc4)cc3)sc2c1	GALR2 agonist 11 (no result: EphB4 ephrin blk, Rev-RRE block, S1P2 ag, S1P2 blocker) | GALR2 ag confirm inactive | BLA act counter inactive
Cc1ccc(C)c(Cn2c(C(=O)OC(C)C)cc3c2ccn3C)c1	none
O=S(=O)(Nc1cccnc1)c1ccc(Cl)cc1	GALR2 agonist 80 | GALR2 ag confirm inactive | BLA act counter inactive
Cc1ccc(Nc2nc(-c3c(C)nc4ncccn34)cs2)cc1	none
